Reference: PubChem BioAssay
The source made the active and inactive calls.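 How the source made its calls, unless noted: active means fluorescence slope after compound addition differing from the mean of all tested samples at 99.7% confidence, mostly higher but some lower; inactive means the rest.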

These molecules were tested against Voltage-gated potassium channel subunit beta-2 (Rattus norvegicus) (UniProt P62483) (assay: KvBeta positive modulators, primary screen, biochemical, NADPH fluorescence (AID 623;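 active means NADPH fluorescence slope more negative than the mean of all samples by about 3 SD, 99.7% confidence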;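 further: fluorescence intensity change per second fitted from 20 to 320 s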)). Details: Recombinant KvBeta, NADPH fluorescence decrease slope, 10 min; at 10 µM; active compounds read low.
Chain of Voltage-gated potassium channel subunit beta-2 (Rattus norvegicus) (P62483 whole entry, looked up): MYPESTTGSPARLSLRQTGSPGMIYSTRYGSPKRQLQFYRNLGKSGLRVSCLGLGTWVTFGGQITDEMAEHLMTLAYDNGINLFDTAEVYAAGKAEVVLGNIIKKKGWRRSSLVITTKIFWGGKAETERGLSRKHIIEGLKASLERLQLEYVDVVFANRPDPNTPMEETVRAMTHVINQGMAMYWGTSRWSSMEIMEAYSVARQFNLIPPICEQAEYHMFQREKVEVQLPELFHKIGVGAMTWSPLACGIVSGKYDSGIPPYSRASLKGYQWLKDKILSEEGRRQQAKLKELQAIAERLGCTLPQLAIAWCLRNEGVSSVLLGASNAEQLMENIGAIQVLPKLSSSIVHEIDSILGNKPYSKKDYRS

| SMILES | NADPH fluorescence slope |
| --- | --- |
| CC(=O)Nc1ccc(Oc2cc(C#N)c(C#N)cc2N2CCCCCC2)cc1 | 2.3e-05 (inactive) |
| COc1ccc2cnn(-c3ccccc3)c(=O)c2c1OC | -7.6e-05 (inactive) |
| COC(=O)c1[nH]c2ccccc2c1NC(=O)CN1CCC(C(N)=O)(N2CCCCC2)CC1 | -1.9e-05 (inactive) |
| CCOC(=O)CSc1nc2cc(C(=O)NCc3ccco3)ccc2c(=O)n1-c1ccc(F)cc1 | 0.000117 (inactive) |
| CSc1nnc2c3ccccc3n(Cc3ccccc3)c2n1 | -4.8e-05 (inactive) |
| O=C(c1cccs1)c1cn(CC(=O)N2CCc3ccccc3C2)c2ccccc12 | -3.8e-05 (inactive) |
| Cc1ccccc1CN1CCN(CC(=O)NCc2ccco2)C1=O | -0.000109 (inactive) |
| Cc1ccc(CC23CN4CCN(CC(C4)C2O)C3)c(C)c1 (stereo not given) | -2.9e-05 (inactive) |
| C[C@H](NC(=O)Nc1ccccc1F)C(=O)O | 5.1e-05 (inactive) |
| COc1cc(-c2c(C#N)c(N)nc3c2CCCC3)cc(OC)c1OC | -6.8e-05 (inactive) |
| Cc1ccc(S(=O)(=O)N2CCCC2C(=O)OCc2ccco2)cc1 (stereo not given) | -4e-05 (inactive) |
| COC(=O)c1ccc(CN(c2ccccc2OC)S(=O)(=O)c2cccs2)o1 | -5.7e-05 (inactive) |
| CCOc1ccc(C(c2nnnn2Cc2ccccc2)N2CCN(C(=O)c3ccco3)CC2)cc1 (stereo not given) | -2.2e-06 (inactive) |
| CCOC(=O)Cc1nnc(NC(=O)CSc2nnc3c4ccccc4n(C(C)C)c3n2)s1 | -3.3e-05 (inactive) |
| O=C(NC1CCCC1)c1cc(-c2cccs2)on1 | -2.8e-06 (inactive) |
| Cc1ccc(-c2c3c(=O)n(C)c(=O)n(C)c3cn2CCCN2CCOCC2)cc1 | 2.2e-05 (inactive) |
| Cc1nnc(C)c2c(C)n(-c3ccc(Br)cc3)c(C)c12 | -4.6e-05 (inactive) |
| O=C(CCCn1c(=O)c2sccc2n(CC(=O)NCc2ccco2)c1=O)NCc1ccco1 | -5.7e-05 (inactive) |
| CCOc1ccc2nc(NC(=O)C(NS(=O)(=O)c3cccs3)C(C)C)sc2c1 (stereo not given) | 2.6e-05 (inactive) |
| Cc1cc(NC(=O)COC(=O)c2cccc(S(=O)(=O)N3CCOCC3)c2)no1 | 1.8e-05 (inactive) |

| SMILES | NADPH fluorescence slope |
| --- | --- |
| Cc1nc2sc(C(c3cccc(F)c3)N3CCN(C(=O)c4ccco4)CC3)c(O)n2n1 (stereo not given) | -1.4e-05 (inactive) |
| O=C(O)C1CC(=O)N(c2ccc(OCc3c(F)cccc3Cl)cc2)C1 (stereo not given) | -2.6e-05 (inactive) |
| N#C/C(C(=O)N1CCOCC1)=C1/SC=C(c2ccccc2)N1c1ccccc1 | -3e-05 (inactive) |
| CCCC(C)C1C(C#N)=C(N)Oc2cc(C)oc(=O)c21 (stereo not given) | -9.5e-05 (inactive) |
| Cc1cc(NC(=O)c2ccccc2Oc2ccccc2)no1 | -6.9e-05 (inactive) |
| CC(C)(C)c1cc(C(=S)N2CCN(CCO)CC2)cc(C(C)(C)C)c1O | -4.4e-05 (inactive) |
| CCC(C)NC(=O)C1CCCN(S(=O)(=O)c2ccc(-n3cnnn3)cc2)C1 (stereo not given) | 8.9e-07 (inactive) |
| CC1(C)C2CCC1(CS(=O)(=O)NCc1ccc(C(=O)O)cc1)C(=O)C2 (stereo not given) | 2.9e-05 (inactive) |
| Cc1nnc(NC(=O)Nc2cccc(Cl)c2)s1 | -1.8e-05 (inactive) |
| O=C(CN1CCOCC1)N1CCN(C(=O)CN2CCOCC2)CC1 | 9.6e-05 (inactive) |
| COc1ccc2c(c1OC)C(=O)OC2Nn1cncn1 (stereo not given) | 1.7e-05 (inactive) |
| N#Cc1cnc(SCC(=O)Nc2ccccc2C(F)(F)F)nc1N | 5.4e-05 (inactive) |
| O=C(NCc1ccco1)C1CC(=O)N(c2ccc(F)cc2)C1 (stereo not given) | -2e-05 (inactive) |
| CCOC(=O)C1CCCN(c2nc3ccccc3nc2C(C#N)C(=O)NCc2ccccc2)C1 (stereo not given) | -2.8e-05 (inactive) |
| CCOc1cc(C)c(Cl)cc1S(=O)(=O)N(C)C | -5.1e-05 (inactive) |
| Cc1c(C(=O)O)oc2ccc(S(=O)(=O)NCCC3=CCCCC3)cc12 | 4.4e-05 (inactive) |
| CCOC(=O)CSC1=Nc2ccccc2C2=NC(CC(=O)NCc3ccc(OC)cc3)C(=O)N12 (stereo not given) | -8e-06 (inactive) |
| COc1ccc(C(F)(F)F)cc1NC(=O)c1nc2nc(C)cc(C(F)F)n2n1 | -2e-05 (inactive) |
| CCSc1nc2c(c(=O)n(C)c(=O)n2C)n1Cc1ccc(Cl)cc1 | -4.7e-05 (inactive) |
| O=C(COC(=O)c1ccco1)NCc1cccs1 | -5.7e-05 (inactive) |

What follows are molecules tested against Muscarinic acetylcholine receptor M4 (Homo sapiens) (UniProt P08173) (assay: compounds altering M4/GIRK thallium flux, either direction, primary screen, M4 allosteric agonist project, cell-based, HEK293 M4/GIRK, BTC-AM (AID 625;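 further: thallium influx through GIRK channels coupled to M4 in HEK293 cells with BTC-AM dye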)). Details: at 10 µM, actives lie on both sides.
Chain of Muscarinic acetylcholine receptor M4 (Homo sapiens) (P08173 whole entry, looked up): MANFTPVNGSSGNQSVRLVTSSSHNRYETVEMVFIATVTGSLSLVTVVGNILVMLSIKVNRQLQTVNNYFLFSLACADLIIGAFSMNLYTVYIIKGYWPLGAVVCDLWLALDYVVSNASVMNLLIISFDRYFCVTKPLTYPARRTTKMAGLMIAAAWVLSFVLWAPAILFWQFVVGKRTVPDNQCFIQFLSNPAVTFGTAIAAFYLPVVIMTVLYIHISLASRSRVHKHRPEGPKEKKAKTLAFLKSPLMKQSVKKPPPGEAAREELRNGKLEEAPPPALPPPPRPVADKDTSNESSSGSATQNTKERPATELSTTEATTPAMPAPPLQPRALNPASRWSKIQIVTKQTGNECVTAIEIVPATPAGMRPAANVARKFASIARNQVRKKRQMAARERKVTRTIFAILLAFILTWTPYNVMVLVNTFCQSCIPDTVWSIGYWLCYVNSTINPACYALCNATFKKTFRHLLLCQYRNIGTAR
Summary of the method: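 Assay system: HEK293 cells with M4 receptor and GIRK channels / Controls: carbachol and DMSO controls / Schedule: 1 h dye loading, 2 min kinetic read / Technique: kinetic fluorescence with BTC-AM dye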

| SMILES | fluorescence slope |
| --- | --- |
| CC(=O)Nc1ccc(Oc2cc(C#N)c(C#N)cc2N2CCCCCC2)cc1 | 0.00486 (inactive) |
| COc1ccc2cnn(-c3ccccc3)c(=O)c2c1OC | 0.00377 (inactive) |
| COC(=O)c1[nH]c2ccccc2c1NC(=O)CN1CCC(C(N)=O)(N2CCCCC2)CC1 | 0.00286 (inactive) |
| CCOC(=O)CSc1nc2cc(C(=O)NCc3ccco3)ccc2c(=O)n1-c1ccc(F)cc1 | 0.00969 (inactive) |
| CSc1nnc2c3ccccc3n(Cc3ccccc3)c2n1 | 0.00511 (inactive) |
| O=C(c1cccs1)c1cn(CC(=O)N2CCc3ccccc3C2)c2ccccc12 | 0.00668 (inactive) |
| Cc1ccccc1CN1CCN(CC(=O)NCc2ccco2)C1=O | 0.00663 (inactive) |
| Cc1ccc(CC23CN4CCN(CC(C4)C2O)C3)c(C)c1 (stereo not given) | 0.0044 (inactive) |
| C[C@H](NC(=O)Nc1ccccc1F)C(=O)O | 0.00462 (inactive) |
| COc1cc(-c2c(C#N)c(N)nc3c2CCCC3)cc(OC)c1OC | 0.0058 (inactive) |
| Cc1ccc(S(=O)(=O)N2CCCC2C(=O)OCc2ccco2)cc1 (stereo not given) | 0.005 (inactive) |
| COC(=O)c1ccc(CN(c2ccccc2OC)S(=O)(=O)c2cccs2)o1 | 0.00695 (inactive) |
| CCOc1ccc(C(c2nnnn2Cc2ccccc2)N2CCN(C(=O)c3ccco3)CC2)cc1 (stereo not given) | 0.00546 (inactive) |
| CCOC(=O)Cc1nnc(NC(=O)CSc2nnc3c4ccccc4n(C(C)C)c3n2)s1 | 0.00407 (inactive) |
| O=C(NC1CCCC1)c1cc(-c2cccs2)on1 | 0.00483 (inactive) |
| Cc1ccc(-c2c3c(=O)n(C)c(=O)n(C)c3cn2CCCN2CCOCC2)cc1 | 0.00744 (inactive) |
| Cc1nnc(C)c2c(C)n(-c3ccc(Br)cc3)c(C)c12 | 0.00472 (inactive) |
| O=C(CCCn1c(=O)c2sccc2n(CC(=O)NCc2ccco2)c1=O)NCc1ccco1 | 0.00613 (inactive) |
| CCOc1ccc2nc(NC(=O)C(NS(=O)(=O)c3cccs3)C(C)C)sc2c1 (stereo not given) | 0.00543 (inactive) |
| Cc1cc(NC(=O)COC(=O)c2cccc(S(=O)(=O)N3CCOCC3)c2)no1 | 0.00706 (inactive) |

| SMILES | fluorescence slope |
| --- | --- |
| Cc1nc2sc(C(c3cccc(F)c3)N3CCN(C(=O)c4ccco4)CC3)c(O)n2n1 (stereo not given) | 0.00489 (inactive) |
| O=C(O)C1CC(=O)N(c2ccc(OCc3c(F)cccc3Cl)cc2)C1 (stereo not given) | 0.0057 (inactive) |
| N#C/C(C(=O)N1CCOCC1)=C1/SC=C(c2ccccc2)N1c1ccccc1 | 0.00553 (inactive) |
| CCCC(C)C1C(C#N)=C(N)Oc2cc(C)oc(=O)c21 (stereo not given) | 0.00507 (inactive) |
| Cc1cc(NC(=O)c2ccccc2Oc2ccccc2)no1 | 0.00465 (inactive) |
| CC(C)(C)c1cc(C(=S)N2CCN(CCO)CC2)cc(C(C)(C)C)c1O | 0.00566 (inactive) |
| CCC(C)NC(=O)C1CCCN(S(=O)(=O)c2ccc(-n3cnnn3)cc2)C1 (stereo not given) | 0.00556 (inactive) |
| CC1(C)C2CCC1(CS(=O)(=O)NCc1ccc(C(=O)O)cc1)C(=O)C2 (stereo not given) | 0.00724 (inactive) |
| Cc1nnc(NC(=O)Nc2cccc(Cl)c2)s1 | 0.00561 (inactive) |
| O=C(CN1CCOCC1)N1CCN(C(=O)CN2CCOCC2)CC1 | 0.00604 (inactive) |
| COc1ccc2c(c1OC)C(=O)OC2Nn1cncn1 (stereo not given) | 0.00408 (inactive) |
| N#Cc1cnc(SCC(=O)Nc2ccccc2C(F)(F)F)nc1N | 0.00496 (inactive) |
| O=C(NCc1ccco1)C1CC(=O)N(c2ccc(F)cc2)C1 (stereo not given) | 0.00568 (inactive) |
| CCOC(=O)C1CCCN(c2nc3ccccc3nc2C(C#N)C(=O)NCc2ccccc2)C1 (stereo not given) | 0.00538 (inactive) |
| CCOc1cc(C)c(Cl)cc1S(=O)(=O)N(C)C | 0.00578 (inactive) |
| Cc1c(C(=O)O)oc2ccc(S(=O)(=O)NCCC3=CCCCC3)cc12 | 0.0068 (inactive) |
| CCOC(=O)CSC1=Nc2ccccc2C2=NC(CC(=O)NCc3ccc(OC)cc3)C(=O)N12 (stereo not given) | 0.00508 (inactive) |
| COc1ccc(C(F)(F)F)cc1NC(=O)c1nc2nc(C)cc(C(F)F)n2n1 | 0.00547 (inactive) |
| CCSc1nc2c(c(=O)n(C)c(=O)n2C)n1Cc1ccc(Cl)cc1 | 0.00489 (inactive) |
| O=C(COC(=O)c1ccco1)NCc1cccs1 | 0.0055 (inactive) |
